Results on 23 molecules are retold here after ChEMBL document CHEMBL2311285, “3-Thiomorpholin-8-oxo-8H-acenaphtho [1,2-b] pyrrole-9-carbonitrile (S1) derivatives as pan-Bcl-2-inhibitors of Bcl-2, Bcl-xL and Mcl-1” (Bioorg Med Chem, 2013).

One data set has as its target Bcl-2-like protein 1 (Homo sapiens, UniProt Q07817). Put plainly: Binding affinity to N-terminal 8xHis tagged cBcl-XL (unknown origin) expressed in Escherichia coli BL21 (DE3) by ELISA. In general terms: ELISA stands for enzyme-linked immunosorbent assay.
The target in data set [1] is T1, Apoptosis regulator Bcl-2 (Homo sapiens, UniProt P10415). Description: Binding affinity to human Bcl-2 (unknown origin) by ITC assay. A general note: ITC needs no label: the signal is the heat of the interaction.
In data set [2] the target is T1, Apoptosis regulator Bcl-2. Put plainly: Binding affinity to human Bcl-2 (unknown origin) by biotin-Bim displacement based ELISA.
The target in data set [3] is T2, Induced myeloid leukemia cell differentiation protein Mcl-1 (Homo sapiens, UniProt Q07820). Description: Binding affinity to cMcl-1 (residues 171 to 327) (unknown origin) by biotin-Bim displacement based ELISA. In a few lines: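 Competitive ELISA: biotin-Bim (residues 81-106) at 0.09 µg/mL in blocking buffer bound to streptavidin-coated wells for 1.5 h. Serial compound dilutions (from 10 mM DMSO stock) containing 0.01% Triton X-100 preincubated 1 h with 20 nM His-tagged protein in PBS, then transferred to wells for 2 h. Anti-His-HRP added for 1 h, then TMB for 30 min, stopped with H2SO4. Room temperature throughout.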

The target of data set [4] is T2, Induced myeloid leukemia cell differentiation protein Mcl-1. Description: Binding affinity to cMcl-1 (residues 171 to 327) (unknown origin) by ITC assay. The following applies: for Kd: read-out: pKd (converted); for pKd: read-out: Kd. In a few lines: (§1)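 ITC at 25 °C in 20 mM Tris pH 8.0, 150 mM NaCl, 1% DMSO. For wild-type versus R263A comparison, 16 × 2.5 µL injections of 500 µM compound into 50 µM protein. Data were corrected against a buffer-only cell titrated with compound and fitted to a one-site model to give Kd.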

Data set [5] deals with Induced myeloid leukemia cell differentiation protein Mcl-1 (Homo sapiens, UniProt Q07820, R263A). Put plainly: Binding affinity to cMcl-1 R263A mutant (unknown origin) by ITC assay. Type of data set: single protein. The gist of the method:
as §1

A further data set deals with MCF7. Description: Induction of apoptosis in human MCF7 cells assessed as cytochrome c release at 5 uM incubated for 12 hrs in presence of Bax/Bak ShRNA by Western blotting method. Type of data set: functional, cell-based. In a few lines:
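Wild-type MCF-7 cells and Bax/Bak shRNA-transfected MCF-7 cells were treated with 5 µM compound. Cytochrome c was detected by western blot in the S-100 cytosolic fraction, obtained from digitonin lysis and centrifugation.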
For orientation: Immunoblotting shows a protein as a band on a membrane.

A short description of data set [6]: Solubility in 1% DMSO/H2O. Type of data set: physicochemical.
In the next data set the test system is HL-60. Put plainly: Induction of apoptosis in human HL60 cells assessed as cytochrome c release at 5 uM incubated for 12 hrs by Western blotting method. Type of data set: functional, cell-based. In a few lines:
(§2)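 Cells treated 12 h with 5 µM compound, then lysed in digitonin lysis buffer. After centrifugation, the cytosolic supernatant (S-100) was probed for cytochrome c by western blot. A parallel harvest was used for Mcl-1/Bak and Bcl-2/Bax co-immunoprecipitation.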

The test system of a further data set is K562. Description: Induction of apoptosis in human K562 cells assessed as cytochrome c release at 5 uM incubated for 12 hrs by Western blotting method. Type of data set: functional, cell-based. In a few lines:
as §2

pIC50, pKd: −log10 of the molar value. In brackets after ≈: the same amount, converted by molar mass. Activity calls are given as the source filed them. The rule behind the calls is not given here.

Bcl-2-like protein 1, sequence (Q07817 whole entry): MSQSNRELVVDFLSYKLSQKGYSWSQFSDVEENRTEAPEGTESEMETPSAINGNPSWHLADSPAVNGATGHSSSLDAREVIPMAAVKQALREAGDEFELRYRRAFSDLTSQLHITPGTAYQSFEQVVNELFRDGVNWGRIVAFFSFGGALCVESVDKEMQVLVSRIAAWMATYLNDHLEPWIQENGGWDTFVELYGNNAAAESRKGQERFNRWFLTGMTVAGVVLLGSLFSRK
T2 sequence (Q07820 whole entry, the tested form may be a part): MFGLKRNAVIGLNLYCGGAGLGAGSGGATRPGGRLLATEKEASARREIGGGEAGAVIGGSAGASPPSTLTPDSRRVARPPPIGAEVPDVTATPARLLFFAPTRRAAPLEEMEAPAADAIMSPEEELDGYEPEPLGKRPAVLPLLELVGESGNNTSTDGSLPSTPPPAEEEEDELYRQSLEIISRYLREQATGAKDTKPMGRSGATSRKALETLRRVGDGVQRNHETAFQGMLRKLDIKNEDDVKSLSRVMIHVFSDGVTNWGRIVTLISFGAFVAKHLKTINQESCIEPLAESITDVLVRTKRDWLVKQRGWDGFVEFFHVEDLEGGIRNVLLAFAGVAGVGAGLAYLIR
T1 sequence (P10415 whole entry): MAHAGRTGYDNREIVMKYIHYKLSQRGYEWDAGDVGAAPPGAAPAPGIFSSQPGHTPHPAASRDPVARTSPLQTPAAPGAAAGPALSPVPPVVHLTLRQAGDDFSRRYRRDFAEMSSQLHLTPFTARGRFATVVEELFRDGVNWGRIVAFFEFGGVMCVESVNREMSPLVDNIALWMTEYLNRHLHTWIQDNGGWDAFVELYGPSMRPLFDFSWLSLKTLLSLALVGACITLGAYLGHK
Induced myeloid leukemia cell differentiation protein Mcl-1 (Homo sapiens, UniProt Q07820, R263A), sequence (Q07820 whole entry R263A): as the sequence (Q07820 whole entry, the tested form may be a part) above, with R263A counted along it

One may read the pIC50 as the negative decadic logarithm of the IC50, by convention in mol/L. A higher pIC50 goes with a low IC50. What is called pKd is the negative decadic logarithm of the Kd, by convention in mol/L. Regarding `CCCCCCNC1=C2C(=NC1=O)c1cccc3c(Sc4ccc(N)cc4)ccc2c13`, the pIC50 was 7.15 at Bcl-2-like protein 1, 7.10 in [2] and 7.52 in [3]. The negative-log Kd (pKd) in data set [1] was 7.10. For the same molecule, the Kd in [4] was 29.5 nM.

Consider `CCCOC(=O)C1=C2C(=NC1=O)c1cccc3c(N4CCSCC4)ccc2c13`, for which the results for the pIC50 in data set [2] and in [3] were 5.68 and less than 5.00, respectively.

Take `O=C1N=C2C(=C1NCCCc1ccccc1)c1ccc(Sc3ccc(OO)cc3)c3cccc2c13`: the negative logarithm of the IC50 (pIC50) at Bcl-2-like protein 1 was 7.28; in [2] it was 7.24; in data set [3], 7.38. The molecule further showed a pKd in [1] of 7.24. Also, the Kd in [4] is 41.7 nM.

In the case of `CCCCNC1=C2C(=NC1=O)c1cccc3c(Oc4ccc(C(C)C)cc4)ccc2c13`, the pIC50 on Bcl-2-like protein 1 was 6.55; in data set [2] it was 6.49; in [3], 6.85. This molecule had a pKd in data set [1] of 6.49. Moreover, the Kd in data set [4] is 141 nM.

Regarding `CCCCCNC1=C2C(=NC1=O)c1cccc3c(N4CCSCC4)ccc2c13`, the pIC50 in data set [3] was 7.43.

As to `CC(C)NC1=C2C(=NC1=O)c1cccc3c(N4CCSCC4)ccc2c13`, the results for the pIC50 in [2] and in data set [3] were less than 5.00 and 5.60, respectively.

For the molecule `N#CC1=C2C(=NC1=O)c1cccc3c(Sc4ccc(N)cc4)ccc2c13`, the figures for the pIC50 (at Bcl-2-like protein 1; in data set [2]; in [3]) were 6.54, 6.48 and 7.05, respectively. The molecule also had a pKd in [1] of 6.48. Moreover, the Kd in data set [4] is 91.2 nM.

Take `CCOC(=O)C1=C2C(=NC1=O)c1cccc3c(N4CCSCC4)ccc2c13`: the negative-log IC50 (pIC50) is 5.66 in [2] and less than 5.00 in [3].

With `CC(C)c1ccc(Oc2ccc3c4c(cccc24)C2=NC(=O)C(C#N)=C23)cc1`, the negative-log IC50 (pIC50) at Bcl-2-like protein 1 is 6.19; in [2], 6.13; in data set [3], 6.49. In data set [1], this molecule showed a negative-log Kd (pKd) of 6.12. Moreover, the Kd in [4] is 324 nM.

For `COc1ccc(Sc2ccc3c4c(cccc24)C2=NC(=O)C(C#N)=C23)cc1`, the negative logarithm of the IC50 (pIC50) at Bcl-2-like protein 1 is 6.08; in [2] it was 6.02; in [3], 6.41. The same molecule had a pKd in [1] of 6.02. For the same molecule, the Kd in [4] was 389 nM.

As for `CCCCCCNC1=C2C(=NC1=O)c1cccc3c(Oc4ccc(C(C)C)cc4)ccc2c13`, the values for the pIC50 (on Bcl-2-like protein 1; in data set [2]; in data set [3]) were 6.79, 6.74 and 7.12, respectively. For the same molecule, the negative-log Kd (pKd) in data set [1] was 6.74; in data set [4], 6.10; in data set [5], 4.72. Besides, the Kd in [4] was 79.4 nM.

In the case of `O=C1N=C2C(=C1NCCCc1ccccc1)c1ccc(N3CCSCC3)c3cccc2c13`, the figures for the pIC50 (at Bcl-2-like protein 1; in data set [2]; in data set [3]) were 7.37, 7.31 and 7.82, respectively. The negative logarithm of the Kd (pKd) in [1] was 7.31. Besides, the Kd in data set [4] was 15.1 nM.

As for `CCCCCCNC1=C2C(=NC1=O)c1cccc3c(Sc4ccc(OC)cc4)ccc2c13`, the negative-log IC50 (pIC50) was 6.74 on Bcl-2-like protein 1, 6.69 in data set [2] and 7.11 in [3]. For the same molecule, the negative logarithm of the Kd (pKd) in data set [1] is 6.69. The Kd in data set [4] was 77.6 nM.

As to `O=C1N=C2C(=C1NCc1ccccc1)c1ccc(N3CCSCC3)c3cccc2c13`, the pIC50 is less than 5.00 in data set [2] and 6.28 in data set [3].

As for `CCCCCCNC1=C2C(=NC1=O)c1cccc3c(N4CCSCC4)ccc2c13`, the pIC50 at Bcl-2-like protein 1 is 7.07; in [2] it was 7.02; in data set [3], 7.43. In data set [1], this molecule had a negative logarithm of the Kd (pKd) of 7.02. The Kd in data set [4] is 37.2 nM.

As to `CCCCNC1=C2C(=NC1=O)c1cccc3c(N4CCSCC4)ccc2c13`, the pIC50 was 6.77 on Bcl-2-like protein 1, 6.70 in data set [2] and 7.10 in [3]. The molecule also showed a pKd in data set [1] of 6.70. For the same molecule, the Kd in [4] was 79.4 nM.

Regarding `CC(C)c1ccc(Oc2ccc3c4c(cccc24)C2=NC(=O)C(NCCCc4ccccc4)=C23)cc1`, the negative-log IC50 (pIC50) on Bcl-2-like protein 1 is 7.43; in data set [2], 7.38; in data set [3], 7.41. Further, the pKd in [1] was 7.38. In addition, the Kd in [4] is 38.9 nM.

Turning to `O=C1N=C2C(=C1NCCCCCc1ccccc1)c1ccc(N3CCSCC3)c3cccc2c13`, the negative-log IC50 (pIC50) in [2] is 5.89; in data set [3], 5.96.

With `CCCCNC1=C2C(=NC1=O)c1cccc3c(Sc4ccc(OC)cc4)ccc2c13`, the pIC50 at Bcl-2-like protein 1 is 6.50; in data set [2], 6.45; in [3], 6.82. Besides, in [1], the negative-log Kd (pKd) was 6.45. Moreover, the Kd in [4] was 151 nM.

For `Cc1cc2c(C(C)C)c(O)c(O)c(C=O)c2c(O)c1-c1c(C)cc2c(C(C)C)c(O)c(O)c(C=O)c2c1O` [GOSSYPOL], in data set [4], the pKd is 5.63. Moreover, in the data set on MCF7, the result was Active.

As usually defined, the solubility is the dissolved amount per volume that the medium holds. Lower therefore signals a poorly soluble substance. `CCCCNC1=C2C(=NC1=O)c1cccc3c(Sc4ccc(N)cc4)ccc2c13` yielded a solubility in [6] of 27 µg/mL (≈ 67.6 µM). For the same molecule, the figures for the negative-log IC50 (pIC50) (on Bcl-2-like protein 1; in [2]; in [3]) were 6.78, 6.72 and 7.30, respectively. In addition, the results for the pKd in data set [1], in data set [4] and in [5] were 6.72, 6.29 and 4.89, respectively. Besides, in [4], the Kd was 50.1 nM. Besides, the outcome in the data set on HL-60 and in the data set with K562 was Active. Also, the result in the data set on MCF7 was inactive.

In data set [6], `N#CC1=C2C(=NC1=O)c1cccc3c(N4CCSCC4)ccc2c13` came in with a solubility of 2 µg/mL (≈ 6.04 µM). Also, the negative-log IC50 (pIC50) at Bcl-2-like protein 1 was 6.20; in data set [2], 6.15; in [3] it was 7.02. For the same molecule, the results for the negative logarithm of the Kd (pKd) in data set [1], in [4] and in data set [5] were 6.15, 6.02 and 4.54, respectively. In addition, the Kd in data set [4] was 95.5 nM.

As to `Nc1ccc(Sc2ccc3c4c(cccc24)C2=NC(=O)C(NCCCc4ccccc4)=C23)cc1`, the solubility in data set [6] was found to be 18 µg/mL (≈ 39 µM). The negative logarithm of the IC50 (pIC50) is 7.74 at Bcl-2-like protein 1, 7.70 in [2] and 8.00 in [3]. For the same molecule, the values for the pKd in [1], in data set [4] and in data set [5] were 7.70, 6.98 and 5.63, respectively. Further, in data set [4], the Kd is 10 nM. For the same molecule, the outcome in the data set with HL-60 and with K562 was Active. In addition, the outcome with MCF7 was inactive.
